High-throughput results from PubChem.
An excerpt weighted towards active compounds, which were near 2.3% of everything screened.
PLAP act – activators of human placental alkaline phosphatase; P05187; purified PLAP enzyme, luminescent substrate read-out; active compounds read high; activation fold at 20 µM; 96,000 compounds, 1.2% hits; in the data active = activation fold above about 2
Ecoli tolC – blocks growth of E. coli BW25113 tolC mutant | OD615 | growth inhibition, % at 10 µM (by protocol) | 65,000 compounds, 2.2% hits | AID 573;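 active = growth inhibition at or above a cutoff equal to the mean over every tested compound plus 3 SD, cut at about 60% in these data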;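 note: growth measured after 20 h incubation at 37 °C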
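Test system: tolC-deleted E. coli BW25113 | Medium: LB with kanamycin 50 µg/mL | Compound dosing: Single concentration, 10 µM final per compound | Schedule: 37 °C, 20 h exposure | Measured by: OD at 615 nm | Evaluation: Percent growth inhibition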
HePTP inh – human HePTP phosphatase inhibition. P35236. 110,000 compounds, 0.64% hits. inhibition, % at 20 µM. recombinant HePTP phosphatase activity, OD absorbance; in the data active = inhibition above about 50%;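 note: plate controls were vehicle for no effect and reference inhibitor for full effect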
Target sequence (P35236 whole entry, looked up): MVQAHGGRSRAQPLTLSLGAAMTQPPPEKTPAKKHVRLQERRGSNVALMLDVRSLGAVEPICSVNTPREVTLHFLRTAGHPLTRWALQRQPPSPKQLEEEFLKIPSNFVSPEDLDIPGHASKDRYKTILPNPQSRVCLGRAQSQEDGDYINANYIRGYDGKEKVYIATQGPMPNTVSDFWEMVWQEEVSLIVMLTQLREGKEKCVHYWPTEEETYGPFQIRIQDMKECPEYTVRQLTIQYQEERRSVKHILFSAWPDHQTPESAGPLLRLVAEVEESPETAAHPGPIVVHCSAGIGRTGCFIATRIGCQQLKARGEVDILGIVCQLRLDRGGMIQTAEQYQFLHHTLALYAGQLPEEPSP
AP ELISA ortho – orthogonal test for alternative complement pathway inhibitors. Human serum alternative complement pathway, LPS-coated ELISA, C3 deposition; tested in compound mixtures. inhibition, % at 5 µM. 62,000 compounds, 0.08% hits. AID 1235;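 active = inhibition above 30% in each of the two pooled mixtures holding the compound, so the lower value exceeds 30%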;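 note: 0% = serum in Mg-EGTA without compound and 100% = EDTA serum blank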
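Assay system: Human serum alternative complement pathway, C3 deposition on LPS-coated wells | Incubation: 1 h serum-compound exposure at 37 °C | Doses: 5 µM per compound in ten-compound mixtures | Read-out: Percent inhibition | Technique: ELISA with HRP anti-human C3 antibody, TMB substrate, absorbance 450 nm | Replication: Two pool placements per compound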
E coli WT exp – growth inhibitors of E. coli BW25113 wild type; OD600 absorbance; growth inhibition, % at 100 µM; 98,000 compounds, 0.15% hits;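 active = growth inhibition above about 50% at one test dose, limit read from the data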;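 note: growth measured after 20 h incubation at 37 °C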
* marks the source's active call; other numbers are inactive results; nt = not tested or not shown.

SMILES | PLAP act | Ecoli tolC | HePTP inh | AP ELISA ortho | E coli WT exp
CCN(CC)C(=O)c1sc(NC(=O)c2cc(Cl)ccc2Cl)c(C#N)c1C | nt | nt | 104* | nt | nt
CC(=O)Nc1cccc(NC(=O)c2oc3ccccc3c2C)c1 | 1.6 | 67* | 10 | 16 | 11
CC(=O)Oc1ccccc1/C=C1\C=C(c2ccc(Cl)cc2)OC1=O | nt | nt | 9 | nt | nt
Cc1onc(-c2ccccc2)c1C(=O)OCC(=O)c1ccccc1 | 0.7 | 71* | -4 | -6 | 1
O=C1N=C(N2CCOCC2)S/C1=C/c1ccc(Cl)cc1 | nt | nt | 102* | nt | nt
CC(C)CC(/C(O)=C(\C#N)c1nc2ccccc2[nH]1)N1C(=O)c2ccccc2C1=O (centres undefined) | 2.1* | 24 | 2 | 6 | 4
Cc1cc(Cl)cc(C)c1OCCCCn1ccnc1 | 1 | 92* | 7 | 2 | 24
c1ccc(-c2noc(CSc3nnc(Cc4cccs4)n3-c3ccccc3)n2)cc1 | nt | 30 | 3 | 19 | -7
CC(=O)c1ccccc1OCC(O)CN1CCN(C(c2ccccc2)c2ccccc2)CC1 (centres undefined) | 1.9 | 74* | 4 | 17 | -3
COc1ccc(S(=O)(=O)Nc2ccc(S(=O)(=O)N3CCCCC3)cc2)cc1 | 1.2 | 74* | -6 | 15 | 1
CCc1cc2cc(C(=O)N3CCN(c4ccccc4)CC3)sc2s1 | 0.7 | nt | nt | nt | -13
C/C(=N/n1cnnc1)c1ccc(NS(=O)(=O)c2ccc(Br)cc2)cc1 | nt | nt | 7 | nt | nt
CC(C)(C)C1CCC2(CC1)C(C#N)=C(SCC(=O)NC1CCCCC1)NC(=O)C2C#N (centres undefined) | 1.3 | 75* | 0 | 12 | 2
O=C(/C=C/c1ccc(F)cc1)N1CCN(c2cccc(Cl)c2)CC1 | nt | nt | 104* | nt | nt
O=C1CC(Sc2nnc(-c3ccccc3O)o2)C(=O)N1c1ccccc1 (centres undefined) | 1 | 6 | -1 | 4 | -2
Cc1ccc(-c2ccccc2)n1-c1ccc(O)c(C(=O)O)c1 | nt | nt | 96* | nt | nt
O=C(c1cc(C2CC2)on1)N1CCN(C(c2ccccc2)c2ccccc2)CC1 | 1.1 | 65* | 10 | -2 | -4
Cc1cc(N)ccc1-n1c(C)ccc1C | 1.2 | -14 | 8 | -1 | 18
Cc1ccc(C(=O)Nc2ccc3nn(-c4cccc([N+](=O)[O-])c4)nc3c2)cc1 | nt | nt | 2 | nt | nt
Cc1cc(C)cc(-n2ccnc2SCC(=O)Nc2ccc3c(c2)OCCO3)c1 | 1.5 | 77* | 4 | -1 | -12
CCOC(=O)c1ccccc1NC(=O)c1cc2sccc2n1C | 1 | -20 | -15 | 14 | -5
N=c1n(CCN2CCOCC2)c2ccccc2n1CC(=O)c1ccc(Cl)c(Cl)c1 | 1.5 | 80* | 5 | -1 | -3
COC(=O)C1=CNC=C(C(=O)OC)C1c1cc(OC)c(OC)c(OC)c1 | nt | nt | 5 | nt | nt
CN1CC(=O)NC1=NC(=O)C12CC3CC(CC(C3)C1)C2 | 2.6* | 22 | 0 | 8 | -2
O=C(N/N=C\c1cc(Cl)cc([N+](=O)[O-])c1O)c1ccc(Br)cc1 | nt | nt | 65* | nt | nt
SMILES | PLAP act | Ecoli tolC | HePTP inh | AP ELISA ortho | E coli WT exp
O=C(Cc1ccccc1)Nc1ccc(-c2nc3cc(Cl)ccc3o2)cc1 | nt | nt | 3 | nt | nt
COc1ccc(N2C(=O)CC(N3CCN(C(c4ccccc4)c4ccc(Cl)cc4)CC3)C2=O)cc1 (centres undefined) | nt | nt | 105* | nt | nt
CCCCCCn1c(C)nc2c(c1=O)c1nc3ccccc3nc1n2/N=C/c1ccco1 | 2* | nt | nt | nt | -8
O=C(Nc1ccccc1)c1ccc(S(=O)(=O)N2CCCCC2)cc1 | nt | 0 | 1 | 12 | -11
O=C(Nc1nc(-c2cccs2)cs1)c1ccc(Cl)cc1 | 0.9 | nt | nt | nt | -12
COc1ccccc1OCc1nc2ccccc2[nH]1 | 1 | 7 | 7 | -2 | 20
Cc1sc(NC(=O)CN2C(=O)c3ccccc3C2=O)nc1-c1ccccc1 | nt | nt | 2 | nt | nt
CCn1c(-c2cc3ccccc3cc2O)n[nH]c1=S | 2.9* | nt | nt | nt | -2
Cc1ccc(-c2ccccc2)n1-c1ccc(Cl)c(C(=O)O)c1 | nt | nt | -9 | nt | nt
O=C(NC(=S)NCCc1ccccc1)c1ccccc1 | 0.8 | nt | -1 | nt | -4
CCOc1ccccc1N1CCN(C(=O)Nc2ccc(F)c(Cl)c2)CC1 | 1.1 | 96* | 8 | 3 | 10
COc1ccccc1-c1cc(C(=O)N2CCN(c3ccccc3OC)CC2)no1 | 1.5 | 64* | 5 | 20 | -8
COc1ccc(C2=NN(c3ccccc3)C(c3ccccc3F)C2)cc1 (centres undefined) | nt | nt | 5 | nt | nt
O=[N+]([O-])c1ccc(CNCC2OCCc3ccccc32)cc1 (centres undefined) | nt | nt | 3 | nt | nt
CN1CCN(Cc2c(O)ccc3cc(-c4nc5ccccc5[nH]4)c(=O)oc23)CC1 | nt | nt | 1 | nt | nt
N#Cc1ccc(CSc2nnc(-c3ccccn3)n2-c2ccccc2)cc1 | 1 | 10 | 6 | -1 | 1
Cc1nn(-c2ccccc2)c(C)c1C(=O)Nc1nnc(-c2ccco2)o1 | 1.5 | 65* | 12 | 2 | 3
CCOC(=O)c1ccc(NC(=O)CN(c2ccc(F)cc2)S(=O)(=O)c2ccccc2)cc1 | nt | nt | -5 | nt | nt
Cc1nn(-c2ccccc2)c2[nH]c(=O)c(CNCc3ccc4c(c3)OCO4)cc12 | 1.6 | 93* | -4 | 1 | 2
Cc1ccc(-c2nn(-c3ccccc3)c3[nH]c(=O)c(CNCCN(C)C)cc23)cc1 | 2.7* | 45 | -8 | 14 | nt
CCCOC(=O)c1c(-c2ccc(-c3ccccc3)cc2)csc1N | nt | nt | -14 | nt | nt
Cc1ccc(-c2nc3ccccc3s2)cc1NC(=S)NC(=O)c1ccco1 | nt | nt | 5 | nt | nt
N#C/C(=C\c1ccc(-c2ccccc2[N+](=O)[O-])o1)C(=O)Nc1cccc(Br)c1 | nt | nt | 8 | nt | nt
CC(C)N1CC(O)=C(c2nc3ccccc3[nH]2)C1=N | 2.5* | -1 | 3 | 10 | 11
Cc1ccccc1C(=O)NNC(=O)Cc1ccccc1 | 2* | nt | 2 | nt | 7
SMILES | PLAP act | Ecoli tolC | HePTP inh | AP ELISA ortho | E coli WT exp
CCOC(=O)c1c(NC(=O)c2ccc([N+](=O)[O-])cc2)sc2c1CCCCCC2 | nt | nt | 6 | nt | nt
O=C1/C(=C\c2ccc(O)c(O)c2)SC(=S)N1c1ccc(F)cc1 | nt | nt | 10 | nt | nt
CN(C)S(=O)(=O)c1cccc(C(=O)NCc2cccs2)c1 | 0.8 | nt | nt | nt | 3
CN1C(=O)/C(=C2/SC(=S)N(CCC(=O)O)C2=O)c2cc(Br)ccc21 | nt | nt | 104* | nt | nt
COc1ccc(CCN2C(=O)CC(N3CCN(c4ccccn4)CC3)C2=O)cc1OC (centres undefined) | 1.6 | -9 | 8 | 33* | 8
O=C(CSc1nc2ncccc2[nH]1)NCc1ccccc1 | 2.4* | -2 | 4 | 0 | 5
Cn1/c(=N/N=C/c2cc([N+](=O)[O-])ccc2O)sc2ccccc21 | nt | nt | -12 | nt | nt
COc1cc(C(=O)Nc2ccc(-c3nc4cc(C)ccc4o3)c(O)c2)cc(OC)c1OC | 2.7* | 33 | -5 | 5 | -18
Oc1c(Br)cc(/C=N/Nc2nnc3c(n2)[nH]c2ccccc23)c(Br)c1O | nt | nt | 89* | nt | nt
Cc1cc(Cl)cc(C)c1OCCCCNCCO | nt | nt | 105* | nt | nt
